Data set [1] in a line: Induction of apoptosis in human INA-6 cells after 3 days by V-FITC/ propidium iodide staining-based flow cytometric analysis. In kind it is functional, cell-based. Put shortly:
(§1)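 INA-6 multiple myeloma cells, or mononuclear cells from the peripheral blood of healthy donors, exposed to a range of concentrations for 3 d, with melphalan as reference. Cells stained 10 min with annexin V-FITC and PI in HEPES binding buffer pH 7.4 (140 mM NaCl, 2.5 mM CaCl2), then analysed by flow cytometry. The annexin/PI double-negative fraction counted as viable, and EC50 derived from dose-response curves.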
On the technique in general: Flow cytometry measures light scatter and fluorescence of single cells or particles in a stream.

Data set [2] can be described thus: Resistance index, ratio of IC50 for human CEM/ADR5000 cells to IC50 for human CCRF-CEM cells. In kind it is functional. Put shortly:
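Degree of resistance is the IC50 for CEM/ADR5000 divided by the IC50 for CCRF-CEM. Both come from resazurin viability dose-response curves over three independent experiments.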

Data set [3] concerns CCRF-CEM. The experiment in a line: Growth inhibition of human CCRF-CEM cells at 10 uM by resazurin assay relative to control. To be noted: read-out: GI. In kind it is functional. The gist of the method: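 Drug-sensitive CCRF-CEM leukemia cells treated at a single concentration of 10 μM, with doxorubicin as reference and DMSO vehicle (under 1.0%) as negative control. Viability read by resazurin fluorescence (ex 544, em 590 nm) relative to untreated cells. Three independent experiments, six parallel measurements each.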

A further data set relates to ADR5000 cell line. The experiment in a line: Growth inhibition of human multi-drug resistant CEM/ADR5000 cells by resazurin assay. In kind it is functional, cell-based. The gist of the method: (§2)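 CCRF-CEM cells and the P-glycoprotein-overexpressing multidrug-resistant subline CEM/ADR5000 treated over a range of concentrations, with doxorubicin as positive control and DMSO (under 1.0%) as negative control. Resazurin fluorescence read at ex 544/em 590 nm against untreated cells. IC50 taken from a calibration curve by linear regression. Mean ± SD of three independent experiments, six parallel measurements each.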

The subject of data set [4] is CCRF-CEM. The data set can be described thus: Growth inhibition of human CCRF-CEM cells by resazurin assay. In kind it is functional, cell-based. Put shortly:
as §2
(In general: The colour change of resazurin is a common sign of viable cells or microbes.)

In a further data set the test system is Leishmania donovani. The experiment in a line: Antiprotozoal activity against amastigote form of Leishmania donovani MHOM/ET/67/L82 after 72 hrs by Alamar Blue assay. In kind it is functional. The note with it: MHOM/ET/67/L82, 72 h. Put shortly: (§3)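 In vitro tests against P. falciparum NF54, T. cruzi, T. b. rhodesiense and L. donovani, with cytotoxicity on rat skeletal myoblast L6 host cells.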

In data set [5] the test system is Trypanosoma brucei rhodesiense. The experiment in a line: Antiprotozoal activity against patient derived Trypanosoma brucei rhodesiense STIB 900 bloodstream form after 72 hrs by Alamar Blue assay. In kind it is functional. The note with it: STIB 900, 72 h. Put shortly:
as §3

The next data set deals with Trypanosoma cruzi. The experiment in a line: Antiprotozoal activity against trypomastigote stage of Trypanosoma cruzi Tulahuen C2C4 infected in rat L6 cells using preincubated for 96 hrs by CPRG/Nonidet-based inverted microscopy. In kind it is functional, cell-based. The gist of the method: as §3
Another data set concerns L6. The experiment in a line: Cytotoxicity against rat L6 cells after 72 hrs by Alamar Blue assay. To be noted: L6, 72 h. In kind it is cell-based. Put shortly: as §3
The subject of data set [6] is Plasmodium falciparum. The experiment in a line: Antiprotozoal activity against erythrocytic stage of Plasmodium falciparum NF54 after 48 hrs by [3H]- hypoxanthine incorporation assay. In kind it is functional. Put shortly:
as §3

Data set [7] is described as follows: Selectivity index, ratio of IC50 for rat L6 cells to IC50 for erythrocytic stage of Plasmodium falciparum NF54. In kind it is toxicity. To be noted: read-out: Ratio IC50. Put shortly: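 Ratio of the L6 cell IC50 to the P. falciparum IC50. Each IC50 is the mean of two independent assays.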
The test system of a further data set is PBMC. The experiment in a line: Induction of apoptosis in human PBMC after 3 days by V-FITC/ propidium iodide staining-based flow cytometric analysis. In kind it is cell-based. To be noted: 72 h. Put shortly:
as §1

The subject of data set [8] is Plasmodium falciparum. The experiment in a line: Antiprotozoal activity against erythrocytic stage of chloroquine and pyrimethamine resistant Plasmodium falciparum K1 after 48 hrs by [3H]- hypoxanthine incorporation assay. In kind it is functional.
A short description of data set [9]: Selectivity index, ratio of IC50 for rat L6 cells to IC50 for erythrocytic stage of chloroquine and pyrimethamine resistant Plasmodium falciparum K1. To be noted: read-out: Ratio IC50. In kind it is toxicity. The gist of the method: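 Selectivity index: IC50 toward rat skeletal myoblast L6 cells (in vitro cytotoxicity, previously published method) divided by IC50 against P. falciparum K1; each IC50 is the mean of two independent assays.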

pEC50, pIC50: −log10 of the molar value. A value given as a limit tells only on which side of the number the result lay.

Regarding `COc1cccc2c(-c3ccc4c(c3O)[C@@H](C)N[C@H](C)C4)c(C)cc(O)c12` (stereo in doubt; P-11), the pEC50 (in general, the EC50 on a negative log10 scale, so that one unit is a factor of ten) in data set [1] (ina-6) was 5.57.

For `COc1cccc2c(-c3ccc4c(c3O)[C@@H](C)N[C@H](C)C4)c(C)cc(OC)c12` [DIONCOPHYLLINE A], in data set [1] (Homo sapiens, INA-6, 72 h), the pEC50 was 6.66. Moreover, the “Ratio IC50” value in [2] is 2.1. Also, the inhibition of growth at 10 µM in the data set on CCRF-CEM [3] was < 50%. Besides, the pIC50 (in general, the IC50 on a negative log10 scale, so that one unit is a factor of ten) with ADR5000 cell line was 6.28; with CCRF-CEM [4] it was 6.61.

As to `COc1cc2c(c(O)c1-c1c(C)cc(OC)c3c(OC)cccc13)C(C)=N[C@H](C)C2`, the pIC50 with Leishmania donovani is 3.83; in [5], 4.64; with Trypanosoma cruzi, 3.98; in the data set with L6, 4.46; with Plasmodium falciparum [6], 5.19. In data set [7], the selectivity ratio came out at 5.4.

`COc1cc(C)c(-c2ccc3c(c2O)[C@@H](C)N[C@H](C)C3)c2cccc(O)c12` showed a pEC50 in [1] (Homo sapiens, INA-6, 72 h) of 5.82.

With `COc1cccc2c(-c3ccc4c(c3O)[C@@H](C)N[C@H](C)C4)c(C)cc(O)c12` (stereo in doubt; M-11), the pEC50 in data set [1] (ina-6) is 4.80; in the data set with PBMC, 4.30.

`O=C(Cn1ccnc1[N+](=O)[O-])NCc1ccccc1` [BENZNIDAZOLE] gave a pIC50 in the data set on Trypanosoma cruzi of 5.64.

Consider `COc1cccc2c(-c3ccc(O)c4c3C[C@@H](C)N[C@H]4C)c(C)cc(OC)c12`, for which the pIC50 with Leishmania donovani was 3.64; in data set [5], 5.32; in the data set with Trypanosoma cruzi, 4.35; in the data set with L6 it was 4.36; with Plasmodium falciparum [6] it was 6.15. Moreover, in [7], the selectivity ratio was found to be 61.7.

For `COc1ccc(-c2ccc3c(c2O)[C@@H](C)N(C)[C@H](C)C3)c2cc(C)cc(OC)c12`, the pIC50 in the data set with Leishmania donovani is 3.87; in [5], 4.86; in the data set on Trypanosoma cruzi, 4.26; in the data set with L6, 4.20; in the data set with Plasmodium falciparum [6] it was 6.97. Besides, in data set [1] (Homo sapiens, INA-6, 72 h), the pEC50 is 4.49. In addition, the selectivity ratio in [7] worked out at 586.

With `COc1cc2c(c(OC)c1-c1c(C)cc(OC)c3c(OC)cccc13)[C@@H](C)N[C@@H](C)C2`, the pIC50 was 4.59 in the data set with Leishmania donovani; 6.50 in data set [5]; 4.91 in the data set on Trypanosoma cruzi; 4.52 in the data set with L6; 6.14 with Plasmodium falciparum [6]. Also, in [1] (Homo sapiens, INA-6, 72 h), the pEC50 was 5.32. Besides, the selectivity ratio in [7] stood at 41.

In the case of `COc1ccc(-c2ccc3c(c2O)[C@@H](C)N[C@H](C)C3)c2cc(C)cc(OC)c12`, the pIC50 in the data set with Leishmania donovani is < 3.58; in [5], 5.09; with Trypanosoma cruzi, 4.58; in the data set with L6, 5.40; in the data set with ADR5000 cell line, 5.27; with Plasmodium falciparum [6], 6.64. This compound also showed a pIC50 in the data set with CCRF-CEM [4] of 5.73. The pEC50 in data set [1] (Homo sapiens, INA-6, 72 h) was 5.59; with PBMC it was 4.72. The “Ratio IC50” value in [2] turned out to be 2.9. The inhibition of growth at 10 µM with CCRF-CEM [3] is < 50%. For the same compound, the selectivity ratio in data set [7] was determined as 17.6.

Take `COc1cccc2c(-c3ccc4c(c3O)[C@@H](C)N(C(C)=O)[C@H](C)C4)c(C)cc(OC)c12` [N-ACETYLDIONCOPHYLLINE A]: the pEC50 in data set [1] (Homo sapiens, INA-6, 72 h) was 6.10.

In data set [1] (Homo sapiens, INA-6, 72 h), `N[C@@H](Cc1ccc(N(CCCl)CCCl)cc1)C(=O)O` gave a pEC50 of 5.70.

With `COc1ccc(-c2ccc(O)c3c2C[C@@H](C)N[C@H]3C)c2cc(C)cc(OC)c12`, the negative-log IC50 (pIC50) in the data set on Leishmania donovani was 3.97; in the data set on Plasmodium falciparum [8] it was 7.35; in data set [5] it was 6.23; in the data set on Trypanosoma cruzi, 4.84; in the data set with L6, 4.84; in the data set with Plasmodium falciparum [6], 7.05. For the same compound, the pEC50 in data set [1] (Homo sapiens, INA-6, 72 h) is 4.68; with PBMC, 4.80. The values for the selectivity ratio in data set [9] and in [7] were 323 and 161, respectively.

With `COc1cccc2c1C(=O)c1c(O)c3c(c(O)c1C2=O)C[C@@](O)(C(=O)CO)C[C@@H]3O[C@H]1C[C@H](N)[C@H](O)[C@H](C)O1` [DOXORUBICIN], the “Ratio IC50” value in data set [2] was 1769. The values for the pIC50 in the data set with ADR5000 cell line and in the data set with CCRF-CEM [4] were 4.52 and 7.77, respectively.

Regarding `COc1cc(C)c(-c2ccc(O)c3c2C[C@@H](C)N[C@@H]3C)c2cccc(O)c12` [DIONCOPHYLLINE C], the negative logarithm of the EC50 (pEC50) was 5.12 in [1] (Homo sapiens, INA-6, 72 h) and 5.05 in the data set with PBMC.

Values taken from ChEMBL document CHEMBL4052596, “Dioncophyllines C2, D2, and F and Related Naphthylisoquinoline Alkaloids from the Congolese Liana Ancistrocladus ileboensis with Potent Activities against Plasmodium falciparum and against Multiple Myeloma and Leukemia Cell Lines” (J Nat Prod, 2017).
